In ChEMBL document CHEMBL1134510, “Adenosine analogues as selective inhibitors of glyceraldehyde-3-phosphate dehydrogenase of Trypanosomatidae via structure-based drug design” (J Med Chem, 2001):

Tests used:
[1] = In vitro inhibition of Trypanosoma brucei GAPDH.
Procedure, shortened: (§1)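 Spectrophotometric assay at 23 °C in 0.10 M triethanolamine/HCl, pH 7.5. Enzyme starts the reaction and inhibitors are in 5% DMSO-d₆. Initial rates over 0–2 min are compared with control. IC50 comes from ≥5 concentrations, or is extrapolated from ≥3 concentrations when above 50 µM.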

[2] = target: Glyceraldehyde-3-phosphate dehydrogenase, glycosomal (Leishmania mexicana, UniProt Q27890); assay: Inhibitory activity against Leishmania mexicana GAPDH
Procedure, shortened: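 Spectrophotometric GAPDH assay at 23 °C in 0.10 M triethanolamine/HCl pH 7.5, read as NADH formation at 340 nm. Final: 5.0 mM MgSO4, 1.0 mM EDTA, 12.8 mM KH2PO4, 1.0 mM DTT, 1.0 mM NaN3, 0.45 mM NAD+, 1.87 mM fresh glyceraldehyde-3-phosphate, 5% DMSO-d6. Started with enzyme. Initial rates 0–2 min as % of control. IC50 from ≥5 concentrations (≤50 µM) or extrapolated from ≥3.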

[3] = In vitro inhibition of Trypanosoma cruzi GAPDH.; procedure, shortened: as §1
NIH3T3 = assay: Effective concentration required to inhibit the growth of murine 3T3 fibroblasts; assay type: functional; details: Mus musculus, read-out: ED50 (the source's name)
[4] = In vitro inhibition of rabbit muscle GAPDH.; design: species or system Oryctolagus cuniculus; procedure, shortened: as §1
Trypanosoma cruzi = assay: Effective concentration required to inhibit the growth of mammalian stage of Trypanosoma cruzi grown in murine 3T3 fibroblasts; assay type: functional; details: read-out: ED50 (the source's name)
Procedure, shortened: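 Tulahuen strain stably carrying E. coli lacZ. Mammalian stages are cocultured with mouse 3T3 fibroblasts in RPMI 1640 with 10% FBS at 37 °C, 5% CO₂. Intracellular growth is followed by a colorimetric β-galactosidase read-out. Assays were run twice.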

Trypanosoma brucei = assay: Effective concentration required to block the growth of bloodstream Trypanosoma brucei; assay type: functional; details: read-out: ED50 (the source's name)
Procedure, shortened: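 Bloodstream-form strain 427 trypomastigotes are grown in HMI-9 with 10% FBS at 37 °C, 5% CO₂. Triplicate wells are seeded at 5 × 10³ parasites per well with serially diluted drug. Growth is read with Alamar Blue at 48 h. Assays were run twice.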

[5] = Inhibitory activity against Leishmania mexicana GAPDH; Inactive at 50 uM

Glyceraldehyde-3-phosphate dehydrogenase, glycosomal, sequence (Q27890 whole entry, looked up): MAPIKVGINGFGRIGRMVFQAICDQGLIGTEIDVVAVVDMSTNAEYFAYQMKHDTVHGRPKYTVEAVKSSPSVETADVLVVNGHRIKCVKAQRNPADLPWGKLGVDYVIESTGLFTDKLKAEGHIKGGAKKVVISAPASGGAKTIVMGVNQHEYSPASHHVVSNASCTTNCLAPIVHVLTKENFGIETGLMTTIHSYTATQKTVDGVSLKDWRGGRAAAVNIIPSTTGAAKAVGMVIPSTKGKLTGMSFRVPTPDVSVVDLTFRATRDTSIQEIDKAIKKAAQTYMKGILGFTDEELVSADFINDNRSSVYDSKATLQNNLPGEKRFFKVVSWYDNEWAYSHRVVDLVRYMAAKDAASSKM

| IC50 [5] | SMILES | IC50 [1] [µM] | IC50 [2] [µM] | IC50 [3] [µM] | EC50 (NIH3T3) [µM] | IC50 [4] [µM] | EC50 (Trypanosoma cruzi) [µM] | EC50 (Trypanosoma brucei) [µM] |
| --- | --- | --- | --- | --- | --- | --- | --- | --- |
|  | O=C(N[C@@H]1[C@H](O)[C@@H](CO)O[C@H]1n1cnc2c(NCc3cc(O)cc4ccccc34)ncnc21)c1cc(Cl)cc(Cl)c1 | 55 | 25 | 40 | 43 | > 50 | 41 | 12 |
|  | O=C(N[C@@H]1[C@H](O)[C@@H](CO)O[C@H]1n1cnc2c(NCc3cccc4ccccc34)ncnc21)c1cccc(Cl)c1 |  | 6 |  |  |  |  |  |
|  | COc1ccc(C(=O)N[C@@H]2[C@H](O)[C@@H](CO)O[C@H]2n2cnc3c(NCc4cccc5ccccc45)ncnc32)cc1O |  | 37 |  |  |  |  |  |
|  | O=C(N[C@@H]1[C@H](O)[C@@H](CO)O[C@H]1n1cnc2c(NCc3cccc4ccccc34)ncnc21)c1cc(Cl)cc(Cl)c1 | 100 | 12 | 75 | 35 | > 50 | 7 | 5 |
|  | COc1cc(C(=O)N[C@@H]2[C@H](O)[C@@H](CO)O[C@H]2n2cnc3c(NCc4cccc5ccccc45)ncnc32)ccc1O |  | 10 |  |  |  |  |  |
|  | COc1cc(OC)cc(C(=O)N[C@@H]2[C@H](O)[C@@H](CO)O[C@H]2n2cnc3c(NCc4cc(OC)cc5ccccc45)ncnc32)c1 | 5 | 2 | 7 | > 50 | > 50 | 35 | 35 |
|  | COc1ccc(C(=O)N[C@@H]2[C@H](O)[C@@H](CO)O[C@H]2n2cnc3c(NCc4cccc5ccccc45)ncnc32)cc1OC | 47 | 4 | 7 | > 55 | > 50 | 22 | 36 |
|  | O=C(N[C@@H]1[C@H](O)[C@@H](CO)O[C@H]1n1cnc2c(NCc3cccc4ccccc34)ncnc21)c1cc(O)cc(O)c1 | 26 | 5 | 14 | > 50 | > 50 | > 50 | 50 |
|  | COc1cc(OC)cc(C(=O)N[C@@H]2[C@H](O)[C@@H](CO)O[C@H]2n2cnc3c(NCc4cc(O)cc5ccccc45)ncnc32)c1 | 8 | 2 | 10 | > 50 | > 50 | > 50 | 38 |
|  | O=C(N[C@@H]1[C@H](O)[C@@H](CO)O[C@H]1n1cnc2c(NCc3cc(O)cc4ccccc34)ncnc21)c1cccc(Cl)c1 | 25 | 4 | 12 | > 50 | > 50 | 30 | 16 |
|  | COc1cc(OC)cc(C(=O)N[C@@H]2[C@H](O)[C@@H](CO)O[C@H]2n2cnc3c(NCc4cccc5ccccc45)ncnc32)c1 | 7 | 2 | 7 | 40 | > 50 | 8 | 17 |
|  | O=C(N[C@@H]1[C@H](O)[C@@H](CO)O[C@H]1n1cnc2c(NCc3cccc4ccccc34)ncnc21)c1ccc(O)c(O)c1 |  | 18 |  |  |  |  |  |
|  | COc1ccc(C(=O)N[C@@H]2[C@H](O)[C@@H](CO)O[C@H]2n2cnc3c(NCc4cccc5ccccc45)ncnc32)cc1 |  | 100 |  |  |  |  |  |
|  | COc1ccc(C(=O)N[C@@H]2[C@H](O)[C@@H](CO)O[C@H]2n2cnc3c(NCc4cccc5ccccc45)ncnc32)cc1OC(C)=O |  | 78 |  |  |  |  |  |
|  | O=C(N[C@@H]1[C@H](O)[C@@H](CO)O[C@H]1n1cnc2c(NCc3cccc4ccccc34)ncnc21)c1ccc(O)cc1 |  | 80 |  |  |  |  |  |
|  | COc1cccc(C(=O)N[C@@H]2[C@H](O)[C@@H](CO)O[C@H]2n2cnc3c(NCc4cc(O)cc5ccccc45)ncnc32)c1 | 25 | 6 | 12 | > 50 | > 50 | > 50 | 35 |
|  | COc1cc(C(=O)N[C@@H]2[C@H](O)[C@@H](CO)O[C@H]2n2cnc3c(NCc4cccc5ccccc45)ncnc32)ccc1OC(C)=O |  | 10 |  |  |  |  |  |
|  | COc1cccc(C(=O)N[C@@H]2[C@H](O)[C@@H](CO)O[C@H]2n2cnc3c(NCc4cccc5ccccc45)ncnc32)c1 | 25 | 6 | 12 | 40 | > 50 | 10 | 18 |
|  | Nc1ncnc2c1ncn2C1O[C@H](CNC(=O)CC2CCCCC2)[C@@H](O)[C@H]1O (stereo partly specified) |  | 250 |  |  |  |  |  |
| Not Active | O=C(CC1CCCCC1)NC[C@H]1OC(n2cnc3c(NCc4cccc5ccccc45)ncnc32)[C@H](O)[C@@H]1O (stereo partly specified) |  |  |  |  |  |  |  |
|  | Nc1ncnc2c1ncn2C1O[C@H](CNC(=O)C(c2ccccc2)c2ccccc2)[C@@H](O)[C@H]1O (stereo partly specified) |  | 250 |  |  |  |  |  |
| Not Active | O=C(NC[C@H]1OC(n2cnc3c(NCc4cccc5ccccc45)ncnc32)[C@H](O)[C@@H]1O)C(c1ccccc1)c1ccccc1 (stereo partly specified) |  |  |  |  |  |  |  |
|  | COc1cccc(C(=O)N[C@@H]2[C@H](O)[C@@H](CO)O[C@H]2n2cnc3c(NCc4ccc(OC)c5ccccc45)ncnc32)c1 | 26 | 6 | 50 | 50 | > 50 | 12 | 10 |

| IC50 [5] | SMILES | IC50 [1] [µM] | IC50 [2] [µM] | IC50 [3] [µM] | EC50 (NIH3T3) [µM] | IC50 [4] [µM] | EC50 (Trypanosoma cruzi) [µM] | EC50 (Trypanosoma brucei) [µM] |
| --- | --- | --- | --- | --- | --- | --- | --- | --- |
|  | COc1cc(OC)cc(C(=O)N[C@@H]2C(Cn3cnc4c(NCc5ccccc5Sc5ccccc5CO)ncnc43)OC(CO)[C@@H]2O)c1 (stereo partly specified) |  | 75 |  |  |  |  |  |
|  | CC(=O)Oc1cc(OC(C)=O)cc(C(=O)N[C@@H]2[C@H](O)[C@@H](CO)O[C@H]2n2cnc3c(NCc4cccc5ccccc45)ncnc32)c1 | 14 | 10 | 12 | > 50 | > 50 | > 50 | > 50 |
| Not Active | O=C(N[C@@H]1[C@H](O)[C@@H](CO)O[C@H]1n1cnc2c(NCc3cccc4ccccc34)ncnc21)c1ccccc1O |  |  |  |  |  |  |  |
|  | COc1cccc(C(=O)N[C@@H]2[C@H](O)[C@@H](CO)O[C@H]2n2cnc3c(NCc4cc(OC)cc5ccccc45)ncnc32)c1 | 12 | 3 | 12 | > 50 | > 50 | 20 | 31 |
|  | O=C(N[C@@H]1[C@H](O)[C@@H](CO)O[C@H]1n1cnc2c(NCc3cccc4ccccc34)ncnc21)c1cccc(O)c1 |  | 25 |  |  |  |  |  |
|  | COc1cc(OC)cc(C(=O)N[C@@H]2C(Cn3cnc4c(Nc5ccc6ccccc6c5)ncnc43)OC(CO)[C@@H]2O)c1 (stereo partly specified) |  | 60 |  |  |  |  |  |
|  | COc1cc(CNc2ncnc3c2ncn3[C@@H]2O[C@H](CO)[C@@H](O)[C@H]2NC(=O)c2cc(Cl)cc(Cl)c2)c2ccccc2c1 | 45 | 25 | 40 | 32 | > 50 | 16 | 16 |
|  | CC(=O)Oc1ccc(C(=O)N[C@@H]2[C@H](O)[C@@H](CO)O[C@H]2n2cnc3c(NCc4cccc5ccccc45)ncnc32)cc1OC(C)=O |  | 25 |  |  |  |  |  |
|  | O=C(N[C@@H]1[C@H](O)[C@@H](CO)O[C@H]1n1cnc2c(NCc3cccc4ccccc34)ncnc21)c1ccc(Cl)cc1 |  | 100 |  |  |  |  |  |
|  | CC(=O)Oc1ccc(C(=O)N[C@@H]2[C@H](O)[C@@H](CO)O[C@H]2n2cnc3c(NCc4cccc5ccccc45)ncnc32)cc1 |  | 100 |  |  |  |  |  |
|  | COc1cc(OC)cc(C(=O)N[C@@H]2C(Cn3cnc4c(N)ncnc43)OC(CNC(=O)C(c3ccccc3)c3ccccc3)[C@@H]2O)c1 (stereo partly specified) |  | 60 |  |  |  |  |  |
|  | COc1cc(OC)cc(C(=O)N[C@@H]2C(Cn3cnc4c(NCc5ccccc5)ncnc43)OC(CO)[C@@H]2O)c1 (stereo partly specified) |  | 20 |  |  |  |  |  |
|  | COc1cc(OC)cc(C(=O)N[C@@H]2C(Cn3cnc4c(NCc5ccccc5C)ncnc43)OC(CO)[C@@H]2O)c1 (stereo partly specified) |  | 25 |  |  |  |  |  |
| Not Active | COc1cccc(C(=O)N[C@@H]2[C@H](O)[C@@H](CO)O[C@H]2n2cnc3c(NCc4cccc5ccccc45)ncnc32)c1OC(C)=O |  |  |  |  |  |  |  |
|  | COc1cc(OC)cc(C(=O)N[C@@H]2C(Cn3cnc4c(N)ncnc43)OC(CNC(=O)CC3CCCCC3)[C@@H]2O)c1 (stereo partly specified) |  | 100 |  |  |  |  |  |
|  | COc1cc(OC)cc(C(=O)N[C@@H]2C(Cn3cnc4c(NC5CCCc6ccccc65)ncnc43)OC(CO)[C@@H]2O)c1 (stereo partly specified) |  | 75 |  |  |  |  |  |
|  | COc1cc(OC)cc(C(=O)N[C@@H]2C(Cn3cnc4c(NC(c5ccccc5)c5ccccc5)ncnc43)OC(CO)[C@@H]2O)c1 (stereo partly specified) |  | 55 |  |  |  |  |  |
|  | COc1cc(OC)cc(C(=O)N[C@@H]2C(Cn3cnc4c(NCc5cccc(C)c5)ncnc43)OC(CO)[C@@H]2O)c1 (stereo partly specified) |  | 25 |  |  |  |  |  |
|  | CN(C)c1cccc(C(=O)N[C@@H]2[C@H](O)[C@@H](CO)O[C@H]2n2cnc3c(NCc4cccc5ccccc45)ncnc32)c1 |  | 25 |  |  |  |  |  |
| Not Active | O=C(N[C@@H]1[C@H](O)[C@@H](CO)O[C@H]1n1cnc2c(NCc3cccc4ccccc34)ncnc21)c1ccccc1Cl |  |  |  |  |  |  |  |
|  | CC(=O)Oc1cccc(C(=O)N[C@@H]2[C@H](O)[C@@H](CO)O[C@H]2n2cnc3c(NCc4cccc5ccccc45)ncnc32)c1 |  | 50 |  |  |  |  |  |
|  | O=C(Cn1ccnc1[N+](=O)[O-])NCc1ccccc1 [BENZNIDAZOLE] |  |  |  | > 50 | > 50 | 0.5 |  |
